Measurements from ChEMBL document CHEMBL5653631, “A Potent and Selective ULK1 Inhibitor Suppresses Autophagy and Sensitizes Cancer Cells to Nutrient Stress” (iScience, 2018).

Legend:
[1] = target: T1, Ephrin type-A receptor 3 (Homo sapiens) (UniProt P29320); assay: Inhibition of human recombinant EphA3 at 40 nM related to control ULK1
T1 sequence (whole entry): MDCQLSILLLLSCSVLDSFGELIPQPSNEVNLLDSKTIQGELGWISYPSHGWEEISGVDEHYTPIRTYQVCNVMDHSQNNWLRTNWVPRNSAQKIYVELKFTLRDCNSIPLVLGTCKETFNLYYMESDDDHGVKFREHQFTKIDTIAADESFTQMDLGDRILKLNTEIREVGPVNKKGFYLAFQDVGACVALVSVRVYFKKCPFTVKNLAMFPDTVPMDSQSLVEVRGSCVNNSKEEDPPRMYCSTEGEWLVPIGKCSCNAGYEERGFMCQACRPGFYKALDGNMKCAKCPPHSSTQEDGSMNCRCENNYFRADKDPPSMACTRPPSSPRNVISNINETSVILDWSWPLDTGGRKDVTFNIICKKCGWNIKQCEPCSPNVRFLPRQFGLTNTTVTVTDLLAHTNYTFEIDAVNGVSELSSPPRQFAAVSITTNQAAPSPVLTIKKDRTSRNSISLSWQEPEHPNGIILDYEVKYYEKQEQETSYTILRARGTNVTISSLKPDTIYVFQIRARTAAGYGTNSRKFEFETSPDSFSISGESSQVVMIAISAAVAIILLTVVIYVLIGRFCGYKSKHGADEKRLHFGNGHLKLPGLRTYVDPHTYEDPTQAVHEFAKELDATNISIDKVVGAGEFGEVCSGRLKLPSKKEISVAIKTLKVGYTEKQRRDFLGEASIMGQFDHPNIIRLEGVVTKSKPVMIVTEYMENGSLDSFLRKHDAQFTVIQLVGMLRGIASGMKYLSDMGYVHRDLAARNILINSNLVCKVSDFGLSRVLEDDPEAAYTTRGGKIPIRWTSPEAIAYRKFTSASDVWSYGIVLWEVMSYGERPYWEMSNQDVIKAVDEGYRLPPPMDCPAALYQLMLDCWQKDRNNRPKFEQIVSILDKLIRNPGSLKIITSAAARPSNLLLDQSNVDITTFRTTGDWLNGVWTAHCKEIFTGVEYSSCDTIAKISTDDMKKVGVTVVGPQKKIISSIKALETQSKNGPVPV

[2] = target: T2, Activin receptor type-1 (Homo sapiens) (UniProt Q04771); assay: Inhibition of human recombinant ALK2 at 15 nM in presence of ATP by radiometric assay relative to control
T2 sequence (whole entry): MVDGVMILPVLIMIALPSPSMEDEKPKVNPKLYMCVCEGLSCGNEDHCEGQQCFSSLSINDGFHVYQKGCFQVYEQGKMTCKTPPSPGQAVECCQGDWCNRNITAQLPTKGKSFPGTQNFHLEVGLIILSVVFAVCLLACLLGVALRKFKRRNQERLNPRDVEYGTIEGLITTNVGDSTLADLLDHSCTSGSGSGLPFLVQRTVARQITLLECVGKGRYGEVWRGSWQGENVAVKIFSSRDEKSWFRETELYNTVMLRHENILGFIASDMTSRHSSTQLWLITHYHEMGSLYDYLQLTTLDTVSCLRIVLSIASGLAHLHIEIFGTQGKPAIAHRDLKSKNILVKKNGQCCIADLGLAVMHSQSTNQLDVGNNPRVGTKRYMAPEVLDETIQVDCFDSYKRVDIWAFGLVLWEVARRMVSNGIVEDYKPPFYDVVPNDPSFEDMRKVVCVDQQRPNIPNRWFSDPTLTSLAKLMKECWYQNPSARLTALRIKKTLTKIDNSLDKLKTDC
How it was run: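 Panel of 327 recombinant human kinases, each assayed in vitro by radiometric activity assay in duplicate at a single inhibitor concentration per compound, chosen with reference to its ULK1 inhibition. Activity remaining was expressed as percent of vehicle control, and percent inhibition was calculated as 100 minus percent activity remaining.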

[3] = target: T3, Ephrin type-B receptor 3 (Homo sapiens) (UniProt P54753); assay: Inhibition of human recombinant EphB3 at 15 nM in presence of ATP by radiometric assay relative to control
T3 sequence (whole entry): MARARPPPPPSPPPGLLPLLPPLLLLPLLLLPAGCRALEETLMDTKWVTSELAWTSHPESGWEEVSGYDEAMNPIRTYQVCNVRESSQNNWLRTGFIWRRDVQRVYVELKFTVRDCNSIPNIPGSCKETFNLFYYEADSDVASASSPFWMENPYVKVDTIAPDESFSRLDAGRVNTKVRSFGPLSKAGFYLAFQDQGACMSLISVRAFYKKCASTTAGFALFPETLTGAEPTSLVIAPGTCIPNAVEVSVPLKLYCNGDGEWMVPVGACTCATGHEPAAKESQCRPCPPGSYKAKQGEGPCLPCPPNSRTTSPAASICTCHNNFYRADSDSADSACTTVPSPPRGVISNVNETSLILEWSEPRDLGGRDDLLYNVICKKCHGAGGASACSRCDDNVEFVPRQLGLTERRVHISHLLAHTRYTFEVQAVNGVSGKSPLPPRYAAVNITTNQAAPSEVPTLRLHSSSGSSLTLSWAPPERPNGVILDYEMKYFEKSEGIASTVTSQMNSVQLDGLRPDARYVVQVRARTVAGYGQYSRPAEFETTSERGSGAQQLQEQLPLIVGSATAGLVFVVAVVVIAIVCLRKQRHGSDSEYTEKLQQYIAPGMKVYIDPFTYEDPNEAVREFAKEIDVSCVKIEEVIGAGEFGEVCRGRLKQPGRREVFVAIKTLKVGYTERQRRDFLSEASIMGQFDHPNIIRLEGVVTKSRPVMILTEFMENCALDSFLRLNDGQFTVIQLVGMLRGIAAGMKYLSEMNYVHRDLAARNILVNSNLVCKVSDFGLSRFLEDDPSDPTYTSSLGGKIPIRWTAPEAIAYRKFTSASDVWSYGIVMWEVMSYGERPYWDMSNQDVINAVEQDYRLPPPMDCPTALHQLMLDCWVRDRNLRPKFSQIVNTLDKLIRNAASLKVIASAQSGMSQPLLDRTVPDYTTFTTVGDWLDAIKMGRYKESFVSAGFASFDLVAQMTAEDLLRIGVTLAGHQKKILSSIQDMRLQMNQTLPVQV

## O=C(N[C@@H](C1CC1)C(F)(F)F)c1cc(-c2cnn3cc(-c4ccc(F)cc4)cnc23)cs1
[1]
  fold change (FC): 0.21

## CC(C)[C@H](NC(=O)c1cc(-c2cnn3cc(-c4ccc(OCCN5CCCCC5)cc4)cnc23)cs1)C(F)(F)F
[2]
  inhibition: 26%
[3]
  inhibition: 0%
